The record followed here is ChEMBL document CHEMBL1122020, “Synthesis and enzymic activity of various substituted pyrazolo[1,5-a]-1,3,5-triazines as adenosine cyclic 3',5'-phosphate phosphodiesterase inhibitors” (J Med Chem, 1982).

In assay [1] the target is T1, Phosphodiesterase 4 (Homo sapiens) (UniProt P27815+Q08499+Q07343+Q08493). The experiment in a line: Inhibitory activity towards cAMP phosphodiesterase isolated from rabbit lung. Type of assay: protein assay. Details: unit not given here. The note with it: Oryctolagus cuniculus; target entry is the homologue from another species. The method, boiled down:
(§1)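 PDE prepared as previously described. Each 0.5 mL reaction held 25 µmol Tris-HCl (pH 7.5), 5 µmol MgCl2, 10-75 µg enzyme protein, 350 pmol [8-3H]cAMP (850 cpm/pmol), and at least seven inhibitor concentrations (0.5 µM to 5 mM). 5'-AMP formed was measured at three or more time points (3-12 min) to confirm linear rates. I50 was read graphically from % inhibition versus log inhibitor concentration.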

Assay [2] addresses T1, Phosphodiesterase 4 (Homo sapiens). The experiment in a line: Inhibitory activity towards cAMP phosphodiesterase isolated from bovine heart. The note with it: Bos taurus; target entry is the homologue from another species. In kind it is protein assay. On the set-up: unit not given here. In outline:
as §1

Assay [3] has the same target. The experiment in a line: Inhibitory activity towards cAMP Phosphodiesterase isolated from rabbit heart. In kind it is protein assay. On the set-up: reference not given here. The note with it: Oryctolagus cuniculus; target entry is the homologue from another species.
Assay [4] has the same target. The experiment in a line: (§2) Inhibition of bovine brain cAMP Phosphodiesterase. The note with it: Bos taurus; target entry is the homologue from another species. In outline:
as §1

Assay [5] is filed under the species Bos taurus. The assay is described as §2. On the set-up: unit not given here. The method, boiled down:
as §1

The species entered for assay [6] is Bos taurus.
The species named for assay [7] is Bos taurus. The source holds these as a separate data set.
Assay [8] can be described thus: Inhibition of rabbit lung cAMP Phosphodiesterase. Details: species or system Oryctolagus cuniculus. The note with it: read-out: I50. In outline: (§3)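 Enzymes prepared as previously described (beef heart, 14 units/mg; rabbit lung, 70 units/mg). The 0.5 mL reaction held 25 µmol Tris-HCl pH 7.5, 5 µmol MgCl2, 10-75 µg enzyme protein, 350 pmol [8-3H]cAMP (850 cpm/pmol), and at least seven inhibitor concentrations (0.5 µM to 5 mM). 5'-AMP was measured at three or more time points (3-12 min) to confirm linear rates. I50 was read graphically from % inhibition vs log concentration.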

A short description of assay [9]: Inhibition of bovine heart cAMP Phosphodiesterase. On the set-up: species or system Bos taurus. In outline:
as §3

Consider `CCc1nc(C)n2nccc2n1`, for which the Activity in assay [1] was 2.4; in assay [2] it was 0.5.
On to `CCc1nc(C)n2nc(-c3ccccc3)cc2n1`, for which the Activity in assay [1] amounted to 12; in assay [2], 2.7.
The matching figures for `CCc1nc(C)nc2c(C#N)cnn12`: 1.2 and 1.7.
For `c1ccc(-c2cc3ncnc(N4CCCCC4)n3n2)cc1`, in that order: 29 and 11.
On to `CSc1nc(OC(C)C)n2ncc(Br)c2n1`, for which the Activity in assay [3] is 4; in assay [1] it was 1.5.
Take `CCN(CC)c1nc(SC)nc2ccnn12`: the Activity in assay [3] was determined as 12.2; in assay [4], 12; in [1] it was 19.
With `CCCOc1nc(SC)nc2c(Br)cnn12`, the Activity in assay [3] amounted to 0.7; in assay [1] it was 2.7.
For `CCSc1nc(SC)nc2ccnn12`, in that order: 3.2 and 8.
For `CCc1nc(CC)n2nc(-c3ccccc3)cc2n1`, the results for the Activity (in assay [1]; in the assay filed under Bos taurus [5]; in [2]) were 20, 12 and 7, respectively.
Regarding `CCN(CC)c1ncnc2c(Br)c(-c3ccccc3)nn12`, the Activity worked out at 185 in [1] and 40 in assay [2].
With `COc1nc(SC)nc2ccnn12`, the Activity was 0.5 in [3] and 0.6 in [1].
For `CCc1nc(C)nc2c(Br)c(-c3ccccc3)nn12`, the Activity in assay [1] stood at 14; in assay [2] it was 7.
The matching figures for `Cc1nc(C)n2nc(-c3ccccc3)c(Br)c2n1`: 40 and 3.
As for `Cc1nc(C)n2nccc2n1`, the results for the Activity in assay [1] and in [2] were 1 and 0.9, respectively.
As to `CCc1nc(C)nc2c(Cl)cnn12`, the values for the Activity in [1] and in [2] were 1.8 and 0.8, respectively.
As for `CCCNc1nc(SC)nc2c(Br)cnn12`, the Activity in assay [3] was 6.9; in [1], 67.
Turning to `CCN(CC)c1ncnc2cc(-c3ccccc3)nn12`, the Activity in assay [1] came to 143; in the assay filed under Bos taurus [5], 146; in assay [2], 57.
In the case of `CCc1nc(C)nc2cc(-c3ccc(OC)cc3)nn12`, the values for the Activity in assay [1] and in assay [2] were 16 and 3, respectively.
Regarding `CSc1nc(SC)n2ncc(Br)c2n1`, the Activity in assay [3] turned out to be 1.5; in assay [1] it was 5.
Take `Cc1ncn2nc(-c3ccccc3)c(Br)c2n1`: the Activity in [1] came to 1.8; in assay [2], 0.9.
`CCCc1nc(C)nc2cc(-c3ccccc3)nn12`: the Activity in [1] stood at 10; in assay [2], 11.
With `Cc1nc(O)n2nc(-c3ccccc3)cc2n1`, the Activity in assay [1] amounted to 1.9; in the assay filed under Bos taurus [5] it was 4.7; in assay [2], 0.5.
As for `CCc1nc(C)nc2cc(-c3ccccc3)nn12`, the Activity in assay [1] is 21; in assay [2] it was 4.
For `CSc1nc(C)n2nccc2n1`, the Activity in [3] is 0; in [1] it was 1.6.
The matching figures for `COc1nc(SC)nc2c(Br)cnn12`: 3.2 and 9.
As to `CCCCNc1ncnc2cc(-c3ccccc3)nn12`, the Activity worked out at 13.5 in assay [1] and 2.5 in assay [2].
As for `CCSc1nc(SC)nc2c(Br)cnn12`, the Activity in assay [3] turned out to be 2.6; in [1], 13.
Consider `Cc1nc(C)n2nc(-c3ccccc3)cc2n1`, for which the Activity in [1] stood at 22; in the assay listed under Bos taurus [5], 19; in [2], 3.5.
Compound `CCc1nc(C)nc2c(-c3cccc(C)c3)cnn12` registered an Activity in assay [2] of 5.
Turning to `CCCNc1ncnc2cc(-c3ccccc3)nn12`, the Activity came out at 26 in [1] and 3.8 in [2].
For the compound `CCc1nc(CC)n2nc(-c3ccccc3)c(Br)c2n1`, the Activity in assay [1] is 9; in assay [2], 2.
Regarding `Cc1nc(C)n2ncc(-c3ccccc3)c2n1`, the Activity turned out to be 25 in [1], 40 in the assay listed under Bos taurus [5] and 3 in [2].
Consider `CCc1nc(CC)n2nc(-c3ccc(OC)cc3)cc2n1`, for which the Activity in [1] turned out to be 14; in [2] it was 8.
In the case of `CCCc1nc(C)nc2c(Br)c(-c3ccccc3)nn12`, the figures for the Activity in [1] and in assay [2] were 8 and 2, respectively.
As for `CCCNc1nc(SC)nc2ccnn12`, the Activity in [3] turned out to be 5.8; in assay [1], 12.
As for `CCc1nc(C)nc2c(-c3ccccc3)cnn12`, the values for the Activity (in assay [1]; in the assay filed under Bos taurus [5]; in [2]) were 27, 39 and 10, respectively.
For `Cc1ncn2nc(-c3ccccc3)cc2n1`, in that order: 25, 49 and 3.
`Cc1nc(-c2ccccc2)n2nc(-c3ccccc3)cc2n1` had an Activity in assay [1] of 10.
Consider `CSc1ncnc2cc(-c3ccccc3)nn12`, for which the Activity in assay [3] amounted to 7.3; in assay [1], 11.
For `CCOC(=O)c1cnn2c(CC)nc(C)nc12`, the Activity in assay [1] came to 0.7; in [2] it was 1.2.
The matching figures for `CCCCNc1nc(C)nc2cc(-c3ccccc3)nn12`: 11 and 1.7.
Consider `CCc1nc(C)nc2ccnn12`, for which the values for the Activity in assay [1] and in assay [2] were 1.1 and 0.7, respectively.
Turning to `Nc1ncnc2c1ncn2[C@@H]1O[C@@H]2COP(=O)(O)O[C@H]2[C@H]1O`, the Km (as a rule, the substrate concentration at which the rate is half of its maximum) was determined as 0.63 µM in the assay listed under Bos taurus [6], 1.3 µM in the assay listed under Bos taurus [7] and 0.56 µM in the assay filed under Oryctolagus cuniculus.
Regarding `CCCCNc1nc(SC)nc2c(Br)cnn12`, the Activity in assay [3] came out at 12.5; in assay [4] it was 18; in assay [1], 160.
As to `CCc1nc(C)nc2c(Br)cnn12`, the figures for the Activity in assay [1] and in [2] were 2.5 and 1, respectively.
On to `CCc1nc(CC)n2nc(-c3ccccc3C)cc2n1`, for which the results for the Activity (in assay [1]; in the assay filed under Bos taurus [5]; in assay [2]) were 15, 42 and 16, respectively.
`CSc1nc(S)n2ncc(Br)c2n1`: the Activity in assay [3] was 0.68; in assay [1], 1.
Regarding `CCNc1nc(SC)nc2c(Br)cnn12`, the Activity in assay [3] was found to be 8; in [4], 17; in assay [1], 40.
Regarding `CCN(CC)c1nc(SC)nc2c(Br)cnn12`, the Activity came to 6.2 in assay [3] and 26 in [1].
Consider `Cc1cccc(-c2cnn3cnc(C)nc23)c1`, for which the results for the Activity in assay [1] and in assay [2] were 1.5 and 0.4, respectively.
In the case of `Cn1c(=O)c2nc[nH]c2n(C)c1=O` [THEOPHYLLINE], the IC50 in [8] worked out at 210 µM; in assay [9] (read-out: I50) it was 90 µM. Also, the Ki (commonly a dissociation constant, usually derived from enzyme kinetics or from competition with a known ligand) in assay [9] was found to be 77 µM.
For the compound `Cc1cccc(-c2cnn3c(C)nc(C)nc23)c1`, the Activity is 14 in assay [1] and 2 in assay [2].
With `CCc1ncn2nc(-c3ccccc3)cc2n1`, the Activity in assay [1] was determined as 14; in the assay filed under Bos taurus [5] it was 97; in assay [2] it was 0.5.
